Source: PubChem
The list is a sample of the results.
PGC1a Ac signal: raises PGC1a acetylation signal in U2OS cells; hit rate 0.21% among 350,000; activation, % at 15.6 µM; U2OS PGC1a acetylation AlphaScreen, overnight; AID 651723;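 active = every replicate reaching activation of at least 50%, whatever the mean replicate activation; inconclusive = replicates that disagree or another doubt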;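 also: hits raise the AlphaScreen acetylation signal above neutral controls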
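System: Flag-PGC1a/GCN5 U2OS cells | Quantity: 7000 cells/well | Times: Overnight compound treatment, 37 °C | Measured by: AlphaScreen proximity luminescence, anti-acetyl-lysine antibody | Dosing: One concentration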
Hep G6PC suppr: PGC-1a acetylation activators affecting G6PC expression in hepatocytes | AID 743463 | shares compounds with PGC1a Ac signal | G6PC suppression (normalized activity, % of positive control; higher = more suppression), % at 26 µM | 240 tested, under 10 active | primary mouse hepatocytes, G6PC mRNA qPCR, forskolin;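 active = dose curves showing G6PC suppression whose half-maximal dose is at most twice the top valid dose; inconclusive = flat curves with moderate negative activity, or unreliable fits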;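 also: G6PC expression relative to GAPDH housekeeping gene as delta delta Ct; 0% = median of neutral control wells and 100% = median of positive control wells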
Hep PCK1 suppr: PGC-1a acetylation activator altering hepatocyte PCK1 expression. AID 743465. PCK1 expression decrease, unspecified at 26 µM. shares compounds with PGC1a Ac signal. 230 tested, under 10 active. primary mouse hepatocytes, PCK1 mRNA qPCR, forskolin-stimulated;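 active = compounds lowering PCK1 expression whose fitted half-maximal concentration is at most twice the top tested dose; inconclusive = flat fit with moderate opposite-direction effect, or poor fit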;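 also: values are delta delta Ct of PCK1 relative to GAPDH; higher delta delta Ct means lower PCK1 expression so positive values indicate hits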
PGC1a hep suppr: PGC-1a acetylation activator altering hepatocyte PGC-1a expression. shares compounds with PGC1a Ac signal. primary mouse hepatocytes, PGC-1a mRNA qPCR, forskolin; top dose 26 µM. max activity (PGC-1a expression decrease), %. 240 tested, under 10 active. AID 743467;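 active = compound lowering PGC-1a expression with fitted half-maximal concentration at most twice its top tested dose; inconclusive = flat curve with moderate opposite-direction effect, or poor fit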;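 also: 0% = neutral control wells median and 100% = positive control wells median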
Active calls of the source: *; i = inactive; ? = inconclusive; · = no result shown.

SMILES	PGC1a Ac signal	Hep G6PC suppr	Hep PCK1 suppr	PGC1a hep suppr
CCN(CC)c1ccc(N)cc1S(=O)(=O)Nc1ccccc1OC	57*	-10	79	25
COc1ccc(C2(NC(C)=O)CCN(C(=O)CCC(=O)O)CC2)cc1	-49	·	·	·
CC(C)C(c1nnnn1Cc1ccccc1)N(Cc1ccco1)Cc1cccs1 (stereo unspecified)	91*	316	67	95
COc1ccc2c(c1)c1nc3ccccc3nc1n2CC(=O)OC(C)C	-46	·	·	·
CCCc1nc2c(=O)n(C)c(=O)nc-2n(C)n1	-75	·	·	·
COc1ccc2c(c1)CCc1c(C(=O)NCCCn3ccnc3)noc1-2	-41	·	·	·
CCn1c2ccccc2c2cc(/C=N/n3c(-c4cc(C)[nH]n4)n[nH]c3=S)ccc21	-40	·	·	·
CCCCCCC[C@@H](C/C=C/CCC(=O)O)OC	-45	·	·	·
COc1cc2nc(SCc3c(C)noc3C)n(CCC3=CCCCC3)c(=O)c2cc1OC	-48	·	·	·
COc1ccc(-c2cnc3c(c2)C(=O)N([C@H](C)CO)C[C@H](C)[C@@H](CN(C)C(=O)C2CC2)O3)cc1	-111	·	·	·
COc1ccc(S(=O)(=O)N(C)C[C@H]2Oc3c(NS(=O)(=O)c4ccc(C)cc4)cccc3C(=O)N([C@H](C)CO)C[C@H]2C)cc1	-41	·	·	·
O=C(CCn1nnc2ccccc21)Nc1nnc(Cc2ccccc2)s1	63*	-50	·	?
CC(=O)Nc1nonc1-c1nc2ccccc2n1Cc1ccccc1	61*	-7	11	?
CN(CC(=O)NCC1CCCO1)S(=O)(=O)c1cc(Cl)ccc1Cl (stereo unspecified)	-48	·	·	·
Cc1ccccc1Cn1cc(NC(=O)c2cc(-c3cccs3)on2)cn1	?	·	-14	22
O=C(CN1CCC(n2nnc3ccccc32)CC1)NCc1cccs1	192*	-15	-22	33
CCCCN(CCCC)S(=O)(=O)c1ccc2oc(C(=O)N3CCOCC3)c(C)c2c1	102*	11	5.3	48
O=[N+]([O-])c1ccc(Oc2cccc(F)c2)c2ccncc12	-71	·	·	·
CCN(CC)S(=O)(=O)c1ccc(C(=O)Nc2cc(S(=O)(=O)N3CCOCC3)ccc2O)cc1	-46	·	·	·
CCCCOc1ccc(/C=C/C(=O)OCC(=O)c2c(N)n(C)c(=O)n(C)c2=O)cc1OCC	-47	·	·	·
COc1ccc(N(C(=O)c2snc(C(N)=O)c2N)C(C(=O)NC2CCCC2)c2ccco2)c(OC)c1 (stereo unspecified)	?	·	6.7	-30
COc1ccc(Cc2nc(-c3ccc(NC(=O)c4cccnc4)cc3)no2)cc1	240*	-23	-4.4	102
CCCC[C@@]1(C2CCCC2)Cc2cc(OCC(=O)O)c(Cl)c(Cl)c2C1=O	-95	·	·	·
Cc1ccc(S(=O)(=O)N(Cc2ccc(F)cc2)Cc2ccco2)cc1	71*	0	31	?
Cc1cc(/C=C2\C(=N)N3N=C(C(C)C)SC3=NC2=O)c(C)n1Cc1ccccc1	-49	·	·	·
COCCNC(=O)c1ccc(C)cc1C	-44	·	·	·
CCCCN(CC)CCCNC(=O)c1cc2c(=O)n(CC)c3ccccc3c2s1	?	i	214	172
Cc1ccccc1CSc1nnc(-c2ccco2)n1Cc1ccco1	-99	·	·	·
CO[C@@H]1CN(C)C(=O)c2cc(NC(C)=O)ccc2OC[C@@H](C)N(Cc2ccccc2C(=O)O)C[C@@H]1C	-43	·	·	·
COc1ccc(C2NC3=C(CCC3)C3(C#N)C(OC)(OC)N=C(N)C23C#N)cc1 (stereo unspecified)	-41	·	·	·
